# Assay results taken from ChEMBL document CHEMBL1914421, “Aminomethyltetrazoles as potential inhibitors of the γ-aminobutyric acid transporters mGAT1-mGAT4: synthesis and biological evaluation” (Bioorg Med Chem, 2011).
# Experiments:
# [1] = tested on: betaine/GABA transporter BGT-1 (Slc6a12, Mus musculus); experiment: Residual mouse GAT2-mediated [3H]GABA uptake expressed in human HEK cells at 100 uM; conditions: HEK293
# HEK293 = experiment: Residual mouse GAT4-mediated [3H]GABA uptake expressed in human HEK cells at 100 uM
# [2] = target: Sodium- and chloride-dependent GABA transporter 1 (Mus musculus) (UniProt P31648); experiment: Residual mouse GAT1-mediated [3H]GABA uptake expressed in human HEK cells at 100 uM; conditions: HEK293
# [3] = tested on: GABA transporter Slc6a13 (Mus musculus); experiment: Residual mouse GAT3-mediated [3H]GABA uptake expressed in human HEK cells at 100 uM; conditions: HEK293
# [4] = Inhibition of mouse GAT4-mediated [3H]GABA uptake expressed in human HEK cells; assay type: cell-based; conditions: HEK293
# Summary of the method: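 Specific [3H]GABA uptake was measured at the murine transporter subtype, and results are given as pIC50 ± SEM from three independent experiments, each run in triplicate.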
# [5] = Inhibition of GAT mediated [3H]GABA uptake in rat brain synaptosomes; assay type: subcellular
# [6] = target: T1, GABA transporter 4 (Mus musculus) (UniProt P31650); experiment: Residual mouse GAT4-mediated [3H]GABA uptake expressed in human HEK cells at 1 mM; conditions: HEK293
# T1 sequence (whole entry): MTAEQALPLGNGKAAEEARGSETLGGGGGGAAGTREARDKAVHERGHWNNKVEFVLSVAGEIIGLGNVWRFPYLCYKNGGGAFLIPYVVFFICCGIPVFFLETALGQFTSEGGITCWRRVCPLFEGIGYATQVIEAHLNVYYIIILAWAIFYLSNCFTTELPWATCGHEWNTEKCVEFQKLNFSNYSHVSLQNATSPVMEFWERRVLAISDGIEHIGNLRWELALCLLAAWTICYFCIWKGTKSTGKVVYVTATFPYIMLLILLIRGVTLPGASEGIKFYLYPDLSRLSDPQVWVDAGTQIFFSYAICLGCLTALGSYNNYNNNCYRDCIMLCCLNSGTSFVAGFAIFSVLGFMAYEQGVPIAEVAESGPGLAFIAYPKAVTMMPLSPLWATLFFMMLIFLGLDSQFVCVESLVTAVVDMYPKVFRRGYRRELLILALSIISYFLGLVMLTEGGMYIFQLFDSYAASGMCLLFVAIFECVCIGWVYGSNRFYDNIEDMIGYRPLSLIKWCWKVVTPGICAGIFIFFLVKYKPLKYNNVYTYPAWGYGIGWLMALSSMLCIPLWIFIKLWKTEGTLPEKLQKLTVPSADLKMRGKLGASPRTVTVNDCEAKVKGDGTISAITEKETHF
# [7] = tested on: betaine/GABA transporter BGT-1 (Slc6a12, Mus musculus); experiment: Residual mouse GAT2-mediated [3H]GABA uptake expressed in human HEK cells at 1 mM; conditions: HEK293
# [8] = tested on: GABA transporter Slc6a13 (Mus musculus); experiment: Residual mouse GAT3-mediated [3H]GABA uptake expressed in human HEK cells at 1 mM; conditions: HEK293
# [9] = target: Sodium- and chloride-dependent GABA transporter 1 (Mus musculus) (UniProt P31648); experiment: Residual mouse GAT1-mediated [3H]GABA uptake expressed in human HEK cells at 1 mM; conditions: HEK293
# Mus musculus [10] = species: Mus musculus; experiment: Selectivity ratio of IC50 for mouse GAT3 to IC50 for mouse GAT1
# Mus musculus [11] = species: Mus musculus; experiment: Selectivity ratio of IC50 for mouse GAT3 to IC50 for mouse GAT4
# [12] = target: T2, Sodium- and chloride-dependent GABA transporter 1 (Mus musculus, UniProt P31648); experiment: Inhibition of mouse GAT1-mediated [3H]GABA uptake expressed in BHK cells; assay type: cell-based
# GABA transporter 4 = target: T3, GABA transporter 4 (Mus musculus, UniProt P31650); experiment: Inhibition of mouse GAT4-mediated [3H]GABA uptake expressed in BHK cells; assay type: cell-based
# T3 sequence (P31650 whole entry): T1 sequence (whole entry)
# [13] = target: T2, Sodium- and chloride-dependent GABA transporter 1; experiment: Inhibition of mouse GAT1-mediated [3H]GABA uptake expressed in human HEK cells; assay type: cell-based, HEK293
# Summary of the method: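 Specific [3H]GABA uptake measured at murine GAT1. Inhibition reported as pIC50 ± SEM from three independent experiments, each run in triplicate. Where stated, some values are the mean of two independent experiments, or one experiment in triplicate.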
SMILES,residual activity [1] [%],"level, % of control (HEK293) [%]",residual activity [2] [%],residual activity [3] [%],IC50 [4] [µM],other results
c1ccc(C(NCc2nnn[nH]2)c2ccccc2)cc1,94.2,85.4,69.7,94.2,,
CCCCNCc1nnnn1C(C)(C)CC(C)(C)C,60.3,,83.3,49,49,
C(CCNCc1nnnn1C1CCCCC1)=C(c1ccccc1)c1ccccc1,69.5,58.2,64.5,,,
C(CCNCc1nnn[nH]1)=C(c1ccccc1)c1ccccc1,76.9,101,86.1,73.8,,
c1ccc(Cn2nnnc2CNCCC(c2ccccc2)c2ccccc2)cc1,61.6,,73.9,51.7,63.1,
c1ccc(C(CCCNCc2nnn[nH]2)c2ccccc2)cc1,89.3,87.4,82,75.1,,
NCCCc1nnn[nH]1,,,,,,IC50 [5]: < 100 µM
c1ccc(Cn2nnnc2CNC(c2ccccc2)c2ccccc2)cc1,84.5,57.2,81.1,,,
c1ccc(C(CCNCc2nnn[nH]2)c2ccccc2)cc1,53.2,80.5,100,72.6,,
c1ccc(C(CCCNCc2nnnn2C2CCCCC2)c2ccccc2)cc1,,43.2,70.6,,,
CC(C)(C)CC(C)(C)n1nnnc1CNCCCC(c1ccccc1)c1ccccc1,,,63.8,,29.5,
CC(C)(C)CC(C)(C)n1nnnc1CNCCN,,,,,,residual activity [6]: 92.5%; residual activity [7]: 142%; residual activity [8]: 71.1%; residual activity [9]: 133%
c1ccc(Cn2nnnc2CNCC(c2ccccc2)c2ccccc2)cc1,67.1,52.3,72.4,,,
CC(C)(C)CC(C)(C)n1nnnc1CNCCCn1c2ccccc2c2ccccc21,72.6,59.7,75.1,68.8,,
C(CNCc1nnnn1C1CCCCC1)=C(c1ccccc1)c1ccccc1,,,62.9,,51.3,
C1CN(Cc2nnn[nH]2)CCO1,,,,,,residual activity [6]: 90.8%; residual activity [7]: 88%; residual activity [8]: 87.8%; residual activity [9]: 90.6%
C(CCNCc1nnnn1Cc1ccccc1)=C(c1ccccc1)c1ccccc1,84.1,53.1,69.4,53.5,,
c1ccc(C(CNCc2nnn[nH]2)c2ccccc2)cc1,85.8,71.2,48.2,63.5,,
c1ccc(C(CCNCc2nnnn2C2CCCCC2)c2ccccc2)cc1,,,54.6,,34.7,
C1CC(c2nnn[nH]2)CCN1,,,,,,IC50 [5]: < 100 µM
CC(C)(C)CC(C)(C)n1nnnc1CN1CCOCC1,99,90.5,73.4,63.3,,

SMILES,residual activity [1] [%],"level, % of control (HEK293) [%]",residual activity [2] [%],residual activity [3] [%],IC50 [4] [µM],other results
C(CNCc1nnnn1Cc1ccccc1)=C(c1ccccc1)c1ccccc1,,,57.3,,41.7,
C1=C(c2nnn[nH]2)CCNC1,,,,,,IC50 [5]: < 100 µM
c1ccc(Cn2nnnc2CNCCCC(c2ccccc2)c2ccccc2)cc1,,49.6,68.1,,,
CC(C)(C)CC(C)(C)n1nnnc1CNCC(c1ccccc1)c1ccccc1,63.5,,83.3,53.8,67.6,
c1ccc(C(NCc2nnnn2C2CCCCC2)c2ccccc2)cc1,,,54.8,,28.8,
C(CNCc1nnn[nH]1)=C(c1ccccc1)c1ccccc1,82,79.6,80.5,46.2,,
NCc1nnn[nH]1,,,,,,residual activity [6]: 78.9%; residual activity [7]: 59.4%; residual activity [8]: 66.5%; residual activity [9]: 85.1%
CC(C)(C)CC(C)(C)n1nnnc1CNCCC(c1ccccc1)c1ccccc1,77.1,,70.7,,29.5,Ratio IC50 (Mus musculus [10]): 12; Ratio IC50 (Mus musculus [11]): 4
CC(C)(C)CC(C)(C)n1nnnc1CNC(c1ccccc1)c1ccccc1,81.4,56.9,85.6,,,
NCCc1nnn[nH]1,,,,,,IC50 [5]: < 100 µM
CC(C)(C)CC(C)(C)n1nnnc1CNCCC=C(c1ccccc1)c1ccccc1,54.9,,75.4,,18.2,
c1ccc2c(c1)c1ccccc1n2CCCNCc1nnn[nH]1,81.6,78.7,86.3,83.6,,
COc1ccccc1C1(O)CCN(CCCn2c3ccccc3c3ccccc32)CC1,,,,,16.6,IC50 [12]: 19.1 µM; IC50 (GABA transporter 4): 15.1 µM; IC50 [13]: 10.2 µM
C1CN(Cc2nnn[nH]2)CCN1,,,,,,residual activity [6]: 101%; residual activity [7]: 75.4%; residual activity [8]: 102%; residual activity [9]: 90%
NCC(=O)O,,,,,,residual activity [6]: 69.7%; residual activity [9]: 83.1%
CC(C)(C)CC(C)(C)n1nnnc1CNCC=C(c1ccccc1)c1ccccc1,,,65.7,,26.3,
CC(C)(C)CC(C)(C)n1nnnc1CN1CCNCC1,106,78.4,90.2,81.4,,
CCCCNCc1nnn[nH]1,65.3,71.5,105,74,,
C1CNCC(c2nnn[nH]2)C1 (stereo not given),,,,,,IC50 [5]: < 100 µM
NCCNCc1nnn[nH]1,,,,,,residual activity [6]: 60.7%; residual activity [7]: 80%; residual activity [8]: 86.3%; residual activity [9]: 81.7%
c1ccc(C(CNCc2nnnn2C2CCCCC2)c2ccccc2)cc1,75.9,,59.1,,44.7,
